# Data: publication PMC3475257 (The FASEB Journal, 2012)
# Tested on: fully infectious HXB2 HIV‐1
# Experiment: HXB2 virus infectivity assay
# Assay type: cell-based
# Conditions: up to 1 μM, TZM‐bl cells
# In short: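 TZM-bl reporter cells were seeded at 2×10^4 cells/well in 10% serum DMEM and left to adhere 18-24 h at 37°C. Medium was then swapped for serum-free DMEM containing 40 μg/ml DEAE-dextran. Test compound was added, followed by concentrated HXB2 stock diluted in the same medium. Infection ran 18 h at 37°C, with a luciferase (Steady-Glo) read-out.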
structure (smiles),measurement,value
"CCCCCCCCCCCCCCC[C@@H](O)[C@@H](N)CO [sphinganine, D‐erythrodihydrosphingosine]",Effect of sphinganine alone on viral infectivity,did not affect viral infectivity
